High-throughput results deposited in PubChem by several laboratories.
Only some compounds are listed: those with a hit (about 3.7% of all), similar ones and a draw of the others.
PGE2 EP2 inh: inhibitors of human EP2 prostaglandin E2 receptor; P43116; C6 glioma cells expressing human EP2, cAMP TR-FRET; cells stimulated with saturating PGE2; inhibition, % at 25 µM; AID 1422; hit rate 0.52% among 260,000;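 active means percent inhibition above 40 after rounding to a whole number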;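 further: rat C6 glioma host cells with rolipram phosphodiesterase inhibitor present; the protocol text gives 20 µM as final concentration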
Target sequence (P43116 whole entry, looked up): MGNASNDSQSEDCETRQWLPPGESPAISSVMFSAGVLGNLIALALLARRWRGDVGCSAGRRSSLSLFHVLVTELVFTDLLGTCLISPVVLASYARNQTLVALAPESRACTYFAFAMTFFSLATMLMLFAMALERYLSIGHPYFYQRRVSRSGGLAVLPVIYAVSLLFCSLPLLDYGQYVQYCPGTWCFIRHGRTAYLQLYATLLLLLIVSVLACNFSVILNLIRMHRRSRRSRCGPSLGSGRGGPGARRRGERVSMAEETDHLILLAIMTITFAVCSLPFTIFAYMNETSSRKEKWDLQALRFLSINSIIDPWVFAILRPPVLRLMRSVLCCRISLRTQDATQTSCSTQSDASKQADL
CHO parental Ca: counter-screen: ATP calcium response change in parental CHO cells; parental CHO-K1, ATP-induced calcium, Fluo-8 fluorescence; inhibition, % at 5.6 µM; hit rate 0.63% among 330,000; AID 463079;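 active means inhibition above that plate's mean sample inhibition plus 3 SD, cut at about 26% in these data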
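Material: Parental CHO cells | Reagent: ATP | Compound dosing: Single nominal dose of 5.6 µM per compound | Detection: Intracellular calcium via Fluo-8 no-wash fluorescent dye | Read-out: % inhibition of ATP-induced calcium mobilization | Benchmarks: Low control ATP plus DMSO, high control DMSO only | Replicates: Singlicate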
OX1R antag-1: blocks the human orexin 1 receptor; O43613; CHO/OX1R cells, Fluo-8 calcium fluorescence, orexin A; inhibition, % at 5 µM; hit rate 0.43% among 330,000;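 active means inhibition above its plate's threshold, mean inhibition of all tested compounds on the plate plus 3 SD, cut at about 37% in these data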
GPR7 antag: blocks human GPR7 receptor signaling | inhibition, % at 4.4 µM | hit rate 1.1% among 290,000 | GPR7-expressing cells, fluorescence antagonist assay; in the data active means inhibition above about 16%, passing the limit was not always enough;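 further: cells stimulated with the agonist NPW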
Target sequence (P48145 whole entry, looked up): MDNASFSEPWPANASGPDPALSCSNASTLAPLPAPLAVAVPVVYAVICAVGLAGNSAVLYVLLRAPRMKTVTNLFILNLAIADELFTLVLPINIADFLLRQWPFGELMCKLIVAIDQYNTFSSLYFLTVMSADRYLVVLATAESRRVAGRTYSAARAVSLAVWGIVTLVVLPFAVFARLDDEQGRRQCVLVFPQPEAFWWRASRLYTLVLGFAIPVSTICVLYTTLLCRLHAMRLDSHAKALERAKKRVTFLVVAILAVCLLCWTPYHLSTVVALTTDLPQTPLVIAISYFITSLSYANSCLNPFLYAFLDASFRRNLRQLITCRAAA
OX1R antag-2: antagonists of human orexin 1 receptor (OX1R); hit rate 1.8% among 330,000; inhibition, % at 6.6 µM; O43613; OX1R-expressing cells, FRET antagonist read-out; in the data active means inhibition mostly above about 38%, no sharp cut-off; inactive means mostly below about 40%
EP2 modulator: modulates human prostaglandin E2 receptor EP2 signaling; induction, % at 25 µM; P43116; AID 940; hit rate 0.83% among 260,000; EP2-expressing cells, cAMP HTRF FRET, PGE2 co-stimulation;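 active means compounds whose cAMP rise, as percent of the full-agonist control response, exceeds 60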;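 further: rat C6 glioma line stably carrying human EP2 under a CMV promoter; the protocol text gives 20 µM as final concentration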
Each line names hits and unclear results; the compound was inactive in the other large screens.

CCN(C(=O)COC(=O)COc1ccc2c(C)cc(=O)oc2c1)C1CCS(=O)(=O)C1 (centres undefined)	none
CC1=NN(c2ccccc2)C(=O)/C1=C\c1ccc(Oc2ccc([N+](=O)[O-])cc2[N+](=O)[O-])cc1	OX1R antag-2 50.4
CCOc1ncnc2c1oc1nc(CC(C)C)c3c(c12)CC(C)(C)OC3	none
C(CCc1nnc2c(n1)CCCC2)Cc1nnc2c(n1)CCCC2	PGE2 EP2 inh 45 (no result: CHO parental Ca, OX1R antag-1, GPR7 antag, OX1R antag-2)
CCOc1ccc(S(=O)(=O)NCCC(=O)OCN2C(=O)c3ccccc3C2=O)cc1	none
Oc1ccc(Br)cc1C=Nc1ccc2c3c(cccc13)CC2	CHO parental Ca 42, OX1R antag-1 56
Cn1c(=O)c2c(nc(NN=C3CCCC3)n2C)n(C)c1=O	OX1R antag-2 48
CC(Oc1ccc(Cl)cc1Cl)c1nc(-c2ccc(NC(=O)c3ccncc3)cc2)no1 (centres undefined)	CHO parental Ca 43
Cc1ccc(S(=O)(=O)Nc2ccc(SC(F)F)cc2)c(C)c1	CHO parental Ca 43
COc1ccc(S(=O)(=O)NCc2cccnc2)cc1C(=O)NC1CCCCC1	none (no result: PGE2 EP2 inh, EP2 modulator)
N#Cc1ccc(NC(=O)Nc2ccc(Oc3ccc(NC(=O)Nc4ccc(C#N)cc4)cc3)cc2)cc1	CHO parental Ca 38
COC(=O)c1ccc(CNC(=O)CCNC(=O)c2ccco2)cc1	none (no result: PGE2 EP2 inh, GPR7 antag, EP2 modulator)
CC(C)(C)c1ccc(Cn2c(=N)n(CC(O)c3ccco3)c3ccccc32)cc1 (centres undefined)	GPR7 antag 24
O=[N+]([O-])c1c(NCCCO)cc(SCc2ccco2)c2nonc12	OX1R antag-2 61
Cc1ccc2cc(CN(Cc3ccco3)Cc3nnnn3C3CCCCC3)c(=O)[nH]c2c1C	EP2 modulator 70 (no result: CHO parental Ca, OX1R antag-1, GPR7 antag, OX1R antag-2)
Cc1ccc(C)c(NC(=O)c2cc(-c3cc(C)ccc3O)n[nH]2)c1	CHO parental Ca 32 (no result: PGE2 EP2 inh, EP2 modulator)
CCOC(=O)C1=C(COC(=O)c2ccccc2OC(F)F)NC(=O)NC1C (centres undefined)	none (no result: PGE2 EP2 inh, GPR7 antag, EP2 modulator)
CN(C)CC[n+]1ccc(C(=O)c2ccccc2)cc1	OX1R antag-2 52 (no result: PGE2 EP2 inh, EP2 modulator)
CC1CCc2sc(C(=O)NN)cc2C1 (centres undefined)	none
Nc1nonc1C(=O)NCCN=Cc1ccccc1O	none
Cc1noc(C)c1S(=O)(=O)Nc1ccc(C(=O)N2CCN(c3ccc(Cl)cc3)CC2)cc1	CHO parental Ca 36, OX1R antag-1 49 (no result: PGE2 EP2 inh)
Cc1ccc(C)c2[nH]c(=O)c(C(c3nnnn3CCc3ccccc3)N3CCOCC3)cc12 (centres undefined)	none
Cc1ccc(Oc2cnc3ccccc3n2)cc1	none
O=C(CCCN1C(=O)/C(=C/c2ccco2)SC1=S)Nc1cccc(C(=O)O)c1	OX1R antag-2 61
O=C(O)c1oc2ccccc2c1CSc1ccccn1	none
CCc1ccc(NC(=O)C2CCN(S(=O)(=O)c3ccc4c(c3)NC(=O)C(C)S4)CC2)cc1 (centres undefined)	CHO parental Ca 56.6 (no result: PGE2 EP2 inh, EP2 modulator)
Cc1ccc2nc(N3C(=O)C(O)=C(C(=O)c4ccc(C)o4)C3c3ccco3)sc2c1 (centres undefined)	PGE2 EP2 inh 49 (no result: GPR7 antag)
COCCn1c(C)cc(C(=O)CN2C(=O)NC3(CCCCCCC3)C2=O)c1C	OX1R antag-2 63.1
O=C(NC1CCN(C(=S)NCc2ccco2)CC1)c1ccccc1	none (no result: CHO parental Ca, OX1R antag-1, GPR7 antag, OX1R antag-2)
NC(=O)C1CC(=O)N(c2ccc(OCc3ccccc3)cc2)C1 (centres undefined)	none (no result: CHO parental Ca, OX1R antag-1, GPR7 antag, OX1R antag-2)
Nc1c(SCCC(=O)O)ccc2c1C(=O)c1ccccc1C2=O	OX1R antag-2 43 (no result: PGE2 EP2 inh, EP2 modulator)
COc1ccc(S(=O)(=O)N2CCC(C(=O)N3CCN(C)CC3)CC2)cc1Cl	none (no result: PGE2 EP2 inh, EP2 modulator)
O=C(Cn1c(=O)oc2cc(S(=O)(=O)N3CCCC3)ccc21)NC1CCCc2ccccc21 (centres undefined)	CHO parental Ca 27.6 (no result: PGE2 EP2 inh)
CS(=O)(=O)N(Cc1ccccc1)c1ccc(C(=O)Nc2cccnc2)cc1	none
COc1ccc(NC(=O)c2cc(-c3ccccc3O)n[nH]2)cc1Cl	none (no result: PGE2 EP2 inh, CHO parental Ca, OX1R antag-1, OX1R antag-2, EP2 modulator)
CCOC(=O)c1c(-c2ccc(OC)cc2)csc1NC(=O)CC	none (no result: CHO parental Ca, OX1R antag-1, GPR7 antag, OX1R antag-2)
Cc1ccccc1OCCN1C(=O)C(=O)c2cccc(C)c21	GPR7 antag 20.7
Cc1c(/C=C/C(=O)c2ccccc2)cnn1C	OX1R antag-2 41.0
CCc1sc(N2C(=O)C3C4CCC(C4=C(C)C)C3C2=O)nc1-c1ccccc1 (centres undefined)	OX1R antag-2 38
Cc1c(C=O)c(C=O)c(C)n1Cc1ccccc1	none
C=CC(=O)N=c1sc2ccccc2n1-c1ccccc1	none
COc1cc(OC)cc(C(=O)N[C@H](C(=O)OCC(=O)Nc2ccc(C(N)=O)cc2)C(C)C)c1	none
CS(=O)(=O)NCCCNc1ccc(Cl)cc1[N+](=O)[O-]	OX1R antag-2 42.6
O=C(Nc1ccccn1)c1ccc([N+](=O)[O-])cc1Cl	OX1R antag-2 55.7
O=C(O)c1cccc(Nc2ccncc2[N+](=O)[O-])c1	OX1R antag-2 38.5 (no result: PGE2 EP2 inh, EP2 modulator)
Cc1onc(-c2c(Cl)cccc2Cl)c1C(=O)N1CCc2ccccc21	OX1R antag-2 40
CCOC(=O)c1nc(C)n(-c2cc(Cl)cc(Cl)c2)n1	none
CC(C)(C)C1C=C(Sc2ccccc2)C(=O)O1 (centres undefined)	none
Cc1cc(NC(=O)CSc2nc(C3CC3)nc3sc4c(c23)CCCC4)no1	PGE2 EP2 inh 46.5 (no result: CHO parental Ca, OX1R antag-1, GPR7 antag, OX1R antag-2)
O=C(CSc1nnc(-c2ccco2)o1)Nc1ccc(Cl)cc1Cl	none (no result: CHO parental Ca, OX1R antag-1, GPR7 antag, OX1R antag-2)
Oc1ccc(/C=C/c2nc(-c3ccccc3O)n(-c3ccccc3)n2)cc1	EP2 modulator 64.7
CCOc1ccc2nc(N(CCN(C)C)C(=O)c3cc4ccccc4cc3OC)sc2c1	none (no result: PGE2 EP2 inh, EP2 modulator)
CCOc1ccc2[nH]c(=O)c(CN(Cc3ccco3)Cc3nnnn3C3CCCC3)cc2c1	EP2 modulator 64 (no result: CHO parental Ca, OX1R antag-1, GPR7 antag, OX1R antag-2)
O=C(N/N=C/c1ccc(Cl)c([N+](=O)[O-])c1)c1cnccn1	OX1R antag-2 56.8
O=c1cc(-c2ccccc2)c2cc(Cl)c(O)c(CN3CCOCC3)c2o1	OX1R antag-2 65.1
COc1ccc(OC)c(-c2cc(C(=O)O)c3cc4ccccc4cc3n2)c1	PGE2 EP2 inh 55 (no result: CHO parental Ca, OX1R antag-1, GPR7 antag, OX1R antag-2)
COc1ccc(-c2cc(N)n(S(=O)(=O)c3c(F)c(F)c(F)c(F)c3F)n2)cc1OC	CHO parental Ca 45
Cc1cccc(NC(=O)CNC(=O)N2CC(=O)Nc3ccccc32)c1C	none (no result: PGE2 EP2 inh, EP2 modulator)
N=c1sc2ccccc2n1-c1ccccc1	EP2 modulator 61
Cc1cccc2cc(C(c3nnnn3Cc3ccc(F)cc3)N3CCCCC3)c(=O)[nH]c12 (centres undefined)	none (no result: CHO parental Ca, OX1R antag-1, GPR7 antag, OX1R antag-2)
O=C(CN1C(=O)C2C3C=CC(C3)C2C1=O)NCCC1=CCCCC1 (centres undefined)	none
